Measurements from ChEMBL document CHEMBL4725354 (J Med Chem, 2020).

Columns and labels:
[1] = test system: ABCC1; assay: Therapeutic ratio of GI50 for Growth inhibition of MDCK2 cells over expressing human ABCC1 to IC50 for inhibition of human ABCC1 expressed in MDCK2 cells preincubated for 30 mins followed by calcein AM addition and measured every 60 secs for 60 mins by fluorescence assay; settings: dog, MDCK2 cells overexpressing human ABCC1, probe calcein AM
[2] = test system: MDCK-II; assay: Cytotoxicity against MDCK2 cells assessed as reduction in cell viability at 10 uM after 72 hrs by MTT assay; format: cell-based, Canis lupus familiaris; settings: dog
Method in brief: (§1)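 Single-concentration screen at 10 µM in MDCK II BCRP and parental MDCK II cells. MTT assay, 72 h at 37 °C, 5% CO2. Viability referenced to culture medium (100%) and 10% DMSO (0%). Mean ± SEM of at least three independent experiments with duplicates.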

[3] = molecular target: T1, ABCG2 (Homo sapiens, UniProt Q9UNQ0); assay: Inhibition of human ABCG2 expressed in MDCK2 cells co-expressing GFP preincubated for 15 mins followed by pheophorbideA addition and measured after 2 hrs by flow cytometric analysis relative to control; format: cell-based, MDCK-II; settings: probe pheophorbide A, read-out: Imax
T1 sequence (Q9UNQ0 whole entry): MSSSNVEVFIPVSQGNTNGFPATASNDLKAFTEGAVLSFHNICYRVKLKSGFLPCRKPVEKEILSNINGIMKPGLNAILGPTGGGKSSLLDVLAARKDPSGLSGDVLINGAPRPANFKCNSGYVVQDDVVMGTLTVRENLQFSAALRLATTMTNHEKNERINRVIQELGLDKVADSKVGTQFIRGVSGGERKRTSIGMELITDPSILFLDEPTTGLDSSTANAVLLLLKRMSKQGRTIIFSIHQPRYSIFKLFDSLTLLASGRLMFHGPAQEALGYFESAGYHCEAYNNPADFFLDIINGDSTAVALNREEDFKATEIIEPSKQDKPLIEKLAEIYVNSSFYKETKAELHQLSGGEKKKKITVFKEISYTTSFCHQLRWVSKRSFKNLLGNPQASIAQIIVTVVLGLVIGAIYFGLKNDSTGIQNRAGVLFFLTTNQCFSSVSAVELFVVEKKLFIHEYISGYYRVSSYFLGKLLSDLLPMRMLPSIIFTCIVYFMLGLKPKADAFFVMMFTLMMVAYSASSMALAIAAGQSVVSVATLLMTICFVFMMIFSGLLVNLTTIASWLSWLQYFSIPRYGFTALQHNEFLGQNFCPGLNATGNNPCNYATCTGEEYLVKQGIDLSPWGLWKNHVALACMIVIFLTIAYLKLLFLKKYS

[4] = Cytotoxicity against human A2780 cells assessed as reduction in cell viability after 72 hrs by MTT assay
[5] = Cytotoxicity against MDCK2 cells assessed as reduction in cell viability after 72 hrs by MTT assay; format: cell-based, Canis lupus familiaris, MDCK-II; settings: dog
Method in brief: (§2)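 MTT viability assay. Compound dilutions in culture medium (3.2 to 1000 µM as prepared). About 2,000 cells per well, 72 h at 37 °C, 5% CO2. Culture medium set as 100% and 10% DMSO as 0% viability. MTT added for 1 h, formazan dissolved in DMSO, absorbance read at 570 nm with 690 nm background. GI50 from nonlinear regression of absorbance vs log concentration; at least three independent experiments, duplicates, mean ± SEM.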

[6] = test system: ABCB1; assay: Therapeutic ratio of GI50 for Growth inhibition of A2780/ADR cells over expressing human ABCB1 to IC50 for inhibition of human ABCB1 expressed in A2780/ADR cells preincubated for 30 mins followed by calcein AM addition and measured every 60 secs for 60 mins by fluorescence assay; settings: A2780/ADR cells overexpressing human ABCB1, probe calcein AM
[7] = test system: MDCK-II; assay: Cytotoxicity against MDCK2 cells over expressing human ABCG2 at 10 uM assessed as reduction in cell viability after 72 hrs by MTT assay; format: ADME, cell-based, Canis lupus familiaris; settings: dog; method in brief: as §1
[8] = Cytotoxicity against MDCK2 cells over expressing human ABCG2 assessed as reduction in cell viability after 72 hrs by MTT assay; format: ADME, cell-based, Canis lupus familiaris, MDCK-II; settings: dog, MDCK2 cells overexpressing human ABCG2; method in brief: as §2
[9] = molecular target: T2, Broad substrate specificity ATP-binding cassette transporter ABCG2 (Homo sapiens, UniProt Q9UNQ0); assay: Inhibition of human ABCG2 expressed in MDCK2 cells co-expressing GFP preincubated for 15 mins followed by pheophorbideA addition and measured after 2 hrs by flow cytometric analysis; format: cell-based, MDCK-II
T2 sequence (Q9UNQ0 whole entry): T1 sequence (Q9UNQ0 whole entry)
Method in brief: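 Pheophorbide A added to 0.5 µM final and incubated 2 h. Read by flow cytometry (ex 488, em 695/50 nm); GFP expression checked at 525/30 nm. IC50 from 3- or 4-parameter logistic fit.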

[10] = Cytotoxicity against MDCK cells over expressing ABCC1 assessed as reduction in cell viability after 72 hrs by MTT assay; format: ADME, cell-based, Canis lupus familiaris, MDCK-II; settings: dog, MDCK cells overexpressing ABCC1; method in brief: as §2
[11] = molecular target: ATP-dependent translocase ABCB1 (Homo sapiens, UniProt P08183); assay: Inhibition of human ABCB1 expressed in A2780/ADR cells preincubated for 30 mins followed by calcein AM addition and measured every 60 secs for 60 mins by fluorescence assay; format: cell-based
ATP-dependent translocase ABCB1, sequence (P08183 whole entry): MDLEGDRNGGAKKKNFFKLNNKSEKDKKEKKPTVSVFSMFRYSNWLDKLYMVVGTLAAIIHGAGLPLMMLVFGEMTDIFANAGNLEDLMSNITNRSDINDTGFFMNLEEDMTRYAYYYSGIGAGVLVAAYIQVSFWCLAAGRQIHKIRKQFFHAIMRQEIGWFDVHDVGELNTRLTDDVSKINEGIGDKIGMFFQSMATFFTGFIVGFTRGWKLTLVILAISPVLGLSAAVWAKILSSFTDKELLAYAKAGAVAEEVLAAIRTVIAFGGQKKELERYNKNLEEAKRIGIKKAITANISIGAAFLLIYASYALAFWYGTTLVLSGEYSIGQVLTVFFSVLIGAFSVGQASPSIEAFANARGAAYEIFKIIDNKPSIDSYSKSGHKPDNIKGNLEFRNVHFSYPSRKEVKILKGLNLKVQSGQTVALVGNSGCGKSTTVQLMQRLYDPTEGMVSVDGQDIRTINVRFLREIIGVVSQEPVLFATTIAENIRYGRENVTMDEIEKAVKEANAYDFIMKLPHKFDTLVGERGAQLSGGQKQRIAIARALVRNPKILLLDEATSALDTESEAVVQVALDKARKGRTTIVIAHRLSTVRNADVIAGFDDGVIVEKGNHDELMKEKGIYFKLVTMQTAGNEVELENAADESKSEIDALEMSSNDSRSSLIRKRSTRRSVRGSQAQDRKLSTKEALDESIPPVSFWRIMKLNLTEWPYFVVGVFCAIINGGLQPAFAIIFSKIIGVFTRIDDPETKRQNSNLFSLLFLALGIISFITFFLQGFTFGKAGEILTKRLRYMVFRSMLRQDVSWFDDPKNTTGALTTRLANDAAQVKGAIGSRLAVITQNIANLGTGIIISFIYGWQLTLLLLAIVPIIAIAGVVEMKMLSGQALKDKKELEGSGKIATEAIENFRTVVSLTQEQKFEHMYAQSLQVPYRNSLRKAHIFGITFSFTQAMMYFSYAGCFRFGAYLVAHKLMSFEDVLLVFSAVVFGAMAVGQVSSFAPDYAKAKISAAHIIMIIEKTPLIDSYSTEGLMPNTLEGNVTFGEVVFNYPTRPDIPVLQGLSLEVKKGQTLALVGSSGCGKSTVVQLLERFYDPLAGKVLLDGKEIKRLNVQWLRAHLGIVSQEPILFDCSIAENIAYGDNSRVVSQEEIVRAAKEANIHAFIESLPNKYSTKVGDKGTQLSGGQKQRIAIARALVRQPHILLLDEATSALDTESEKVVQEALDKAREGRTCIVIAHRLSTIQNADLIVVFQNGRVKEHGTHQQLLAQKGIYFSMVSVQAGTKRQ
Method in brief: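 ABCB1 in A2780/ADR cells (kept resistant by one passage in 1 µM doxorubicin every 10 passages). 30,000 cells per well in Krebs-HEPES buffer, preincubated 30 min at 37 °C with inhibitor. Calcein AM added from a 3.125 µM solution. Fluorescence (ex 485, em 520 nm) read every 60 s for 60 min. Initial linear slopes vs log concentration fitted to give IC50.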

[12] = Cytotoxicity against human A2780/ADR cells over expressing ABCB1 assessed as reduction in cell viability after 72 hrs by MTT assay; format: ADME, cell-based; settings: A2780/ADR cells overexpressing ABCB1; method in brief: as §2
[13] = test system: ABCG2; assay: Therapeutic ratio of GI50 for growth inhibition of MDCK2 cells over expressing human ABCG2 to IC50 for inhibition of human ABCG2 expressed in MDCK2 cells co-expressing GFP; settings: dog, MDCK2 cells overexpressing human ABCG2

## Cc1cc(Nc2ccc3ncccc3c2)nc(-c2ccccc2)n1
[1]
  selectivity ratio: 4.9
[2]
  Activity: Non-Toxic
[3]
  Emax at 2 h: 79%
[4]
  GI50 at 72 h: 22.6 µM
[5]
  GI50 at 72 h: 38.4 µM
[6]
  selectivity ratio: 5.6
[7]
  Activity: Non-Toxic
[8]
  GI50 at 72 h: 42.1 µM
[9]
  IC50: 0.151 µM
[10]
  GI50 at 72 h: 35.4 µM
[11]
  IC50: 5.13 µM
[12]
  GI50 at 72 h: 28.9 µM
[13]
  selectivity ratio: 279
